The list is not random: actives were taken first. Their share in the collection is about 3.1%.
hERG rescue – shields human hERG channel from block by proarrhythmic agents; Q12809; AID 1511; CHO-hERG, FluxOR thallium flux, dofetilide IC70 present; 0.51% of 310,000 active; activation (rescue from dofetilide block), less the hit threshold, % at 10 µM;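 active = activation above the mean of controls blocked by dofetilide plus 5 SD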;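 also: thallium influx through hERG after potassium depolarization seen as dye fluorescence rise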
KCNK9 inh – human KCNK9 channel inhibition; Q9NPC2; HEK293 KCNK9, FluxOR thallium flux fluorescence; hits give low values; 1.2% of 310,000 active; B-score at 10 µM;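 active = ratio B-score over 3 SD below the library mean, with starting fluorescence within 5 SD of its mean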;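 also: negative B-score means less thallium flux so channel inhibition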
KCNQ1 block – human KCNQ1 channel inhibition. CHO-K1 KCNQ1, FluxOR thallium flux fluorescence; hits give high values. B-score at 10 µM. 1.3% of 310,000 active;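 active = compounds whose thallium flux B-score, printed positive for inhibition, exceeds three library SD while starting fluorescence stays within three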;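 also: channel opened by potassium depolarization with thallium stimulus after 20 min compound exposure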
KCNK3 block – human KCNK3 channel inhibition, primary screen; O14649; B-score at 10 µM; 0.84% of 340,000 active; CHO-KCNK3 thallium flux, FluxOR fluorescence; hits give low values;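 active = B-score under library mean minus 4 SD, starting fluorescence ratio at most library mean plus 5 SD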;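 also: more negative B-score means stronger inhibition of thallium flux through KCNK3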
Target sequence (O14649 whole entry, looked up): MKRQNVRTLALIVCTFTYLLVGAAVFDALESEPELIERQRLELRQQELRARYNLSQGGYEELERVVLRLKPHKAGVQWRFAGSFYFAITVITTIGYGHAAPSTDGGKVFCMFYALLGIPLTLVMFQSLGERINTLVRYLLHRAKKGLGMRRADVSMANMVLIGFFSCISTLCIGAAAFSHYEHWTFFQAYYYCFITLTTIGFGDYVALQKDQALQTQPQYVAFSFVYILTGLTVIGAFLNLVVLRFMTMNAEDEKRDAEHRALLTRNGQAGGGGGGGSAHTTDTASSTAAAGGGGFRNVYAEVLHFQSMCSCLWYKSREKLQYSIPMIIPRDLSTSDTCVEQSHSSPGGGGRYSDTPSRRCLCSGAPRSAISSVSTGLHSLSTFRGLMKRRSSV
KCNQ1 pot – potentiators or activators of human KCNQ1 potassium channel; P51787; CHO-K1 KCNQ1, thallium flux FluxOR fluorescence; hits give high values; B-score at 10 µM; 0.35% of 310,000 active; AID 2648;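 active = fluorescence ratio B-score, a plate-corrected score, at least three library SD, with initial intensity B-score within 5 SD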
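Assay system: CHO-K1 cells stably expressing KCNQ1. Medium: assay buffer for compound exposure, DMSO matched across wells. Timing: 37 °C overnight plating, 90-min dark dye load, 20-min compound pretreatment. Signal: kinetic FluxOR fluorescence, 10 s baseline plus 110 s post-stimulus.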
An asterisk follows results filed as active; i = inactive; · = no result shown.

SMILES | hERG rescue | KCNK9 inh | KCNQ1 block | KCNK3 block | KCNQ1 pot
CC1CC(C)CN(CCCNC(=O)c2cc3c(s2)-c2ccccc2OC3)C1 (configuration not stated) | -13 | i | 6* | i | i
Cc1cccc(C(=O)N2CCCCCC2)c1 | -9 | i | i | i | i
O=C(COC(=O)CCCc1nc2ccccc2s1)NC(=O)NCc1ccco1 | 6.4* | i | i | i | i
O=C(N[C@H](C(=O)O)c1ccccc1)C1CCC(Cn2nnc3ccccc3c2=O)CC1 (some centres not stated) | -11 | i | i | · | i
CCSC(C)CC1C/C(=N/O)c2c(CC)noc2C1 (configuration not stated) | -4 | i | i | i | i
O=C(COc1ccc(Br)cc1CNC1CCCCC1)NCCc1ccccc1 | -14 | i | 8* | i | i
CCCn1nc([N+](=O)[O-])c(C(C#N)c2nc3ccccc3o2)c(Cl)c1=O (configuration not stated) | -16 | i | 6* | i | i
CC(CC1C(C#N)=C(N)SC(N)=C1C#N)c1ccccc1 (configuration not stated) | -9 | i | 7* | i | i
O=C(CCCC1=NS(=O)(=O)c2ccccc2N1)N1CCN(c2ccc([N+](=O)[O-])cc2)CC1 | -7 | i | i | i | i
O=C(CSc1nc2ccccc2nc1N1CCCCC1)N1CCN(c2ccccc2)CC1 | -15 | i | 6* | i | i
O=C(NC1CCCCC1)C(c1ccccc1)N(Cc1ccc2c(c1)OCO2)C(=O)c1cnsn1 (configuration not stated) | -2 | i | 6* | i | i
CCOC(=O)c1cc(C#N)c(N2CCCNCC2)nc1C(F)(F)F | -2 | i | i | i | i
Cc1ccc(C)c(NC(=S)NNC(=O)c2csc3c2CCC(C)C3)c1 (configuration not stated) | 6.8* | i | i | i | 19*
CC1=NN(c2ccccc2)C(=O)/C1=C/c1c(O)n(-c2ccc(F)c(Cl)c2)[nH]c1=O | -27 | i | i | · | 12*
Cc1csc2c(N3CCN(C(=O)Nc4ccccc4)CC3)ncnc12 | -11 | i | i | i | i
Cc1ccccc1-n1c2nc(=O)n(C)c(=O)c-2cc2ccccc21 | -1 | i | 7* | i | i
O=C(Nc1ccc(NC(=O)c2ccccc2F)cn1)c1ccco1 | -7 | i | i | i | i
COc1ccccc1-c1cnnc(N/N=C/c2ccc(-c3cccc(Br)c3)o2)n1 | -6 | -6.8* | i | i | i
Cc1cc(C)cc(NC(=O)NCC2CCN(Cc3cc(C)ccc3C)CC2)c1 | -9 | i | i | i | i
COc1cccc(OC)c1C(=O)OCC(=O)Nc1ccc(OC(F)(F)F)cc1 | -12 | i | i | i | i
COc1ccc(C2SCC(=O)N2c2nnc(C34CC5CC(CC(C5)C3)C4)s2)cc1 (configuration not stated) | -6 | i | i | i | i
Cc1ccc(-c2csc3ncn(CC#N)c(=O)c23)cc1 | -11 | i | i | i | i
O=C(N/N=C/c1ccccc1)c1[nH]c2ccc(Br)cc2c1-c1ccccc1 | -7 | i | i | i | i
NC(=NC(=O)c1ccc(OC(F)(F)F)cc1)c1ccc(C(F)(F)F)cn1 | -2 | i | i | i | i
O=C1NC(=S)SC1=C1CCCCCC1 | 27* | i | i | i | 63*
SMILES | hERG rescue | KCNK9 inh | KCNQ1 block | KCNK3 block | KCNQ1 pot
O=C(Nc1ccc(F)cc1)C1CCN(S(=O)(=O)c2ccc3[nH]c(=O)oc3c2)CC1 | -4 | i | i | i | i
Cc1ccc(S(=O)(=O)c2c(C)nn(C(C)(C)C)c2OC(=O)c2cccs2)cc1 | -4 | i | 6* | i | i
CC1(C)CCC(=O)N2CC[C@H]3C[C@H](OC(=O)Nc4ccccc4)C[C@@H]1[C@H]32 | -5 | i | i | i | i
O=C(C1CC1)N1CCc2sccc2C1c1ccc(Cl)cc1 (configuration not stated) | -3 | i | 6* | i | i
COc1ccc(CNC(=O)C(OC(=O)c2nsc(Cl)c2Cl)C(C)C)cc1 (configuration not stated) | -4 | i | i | i | i
Cc1ccc(C(=O)CC(=O)c2cc(Cl)ccc2O)cc1 | -1 | i | i | i | 30*
COc1ccc(OC)c(NC(=O)C(=O)NNC(=O)c2cccs2)c1 | 5.5* | i | i | i | i
Cc1nc(SCC(=O)c2ccccc2)c(C#N)c(-c2ccco2)c1C(=O)NCc1ccco1 | -14 | i | 6* | i | i
CNc1nc(NCc2ccccc2)c2ccccc2n1 | -8 | i | i | i | i
N#CC1C(=O)NC(=O)C(C#N)C12CCCC(C(F)(F)F)C2 (configuration not stated) | · | · | · | i | ·
c1ccc(C2=Nc3c(ccc4ccccc34)C(c3ccncc3)=NN2)cc1 | -11 | -7.7* | i | i | i
CC1CCN(S(=O)(=O)c2ccc(NC(=O)CCN3C(=O)C4CC=CCC4C3=O)cc2)CC1 (configuration not stated) | · | · | · | i | ·
O=C(O)CSc1nc2ccccc2[nH]1 | 8.4* | i | i | i | i
Cc1cc2ccccn2c1C(=S)NC(=O)c1ccccc1 | 34* | i | i | i | 26*
Fc1ccccc1N1CCN(CCCc2ccccc2)CC1 | -10 | i | i | i | i
CC(Sc1n[nH]c(N)n1)C(=O)NC1CCCCC1C (configuration not stated) | -8 | i | i | i | 8*
O=C(Nc1ccc(C(=O)N2CCCCC2)cc1)C1CCCCC1 | 9.1* | i | i | i | i
O=C(Cn1c(C(=O)OCCO)cc2ccccc21)c1ccccc1 | -12 | i | i | i | i
CCN(CC)CCCNc1cc(C)nc2cc(-c3cccs3)nn12 | -4 | i | i | i | i
CC(C)Cn1c(N)c(C(=O)COC(=O)c2cc(-c3ccco3)nc3ccccc23)c(=O)n(C)c1=O | -12 | i | i | i | i
Cc1ccc(NC(=O)CCCN2C(=O)NC(C)(C)C2=O)cc1 | · | · | · | i | ·
COc1ccc(NC(=O)c2cn(-c3ccccc3)nc2-c2cc3ccccc3o2)cc1 | -5 | i | 7* | i | i
O=C(Nc1cc(C(F)(F)F)ccc1Cl)C(Sc1ccccn1)c1ccccc1 (configuration not stated) | 3 | -8.1* | i | i | i
Cc1ccc(NC(=O)c2nc(S(=O)(=O)Cc3ccccc3C)ncc2Cl)cc1C | -13 | i | i | i | i
CC(=O)c1cnc(N(C)C)s1 | -9 | i | i | i | i
C=CCSc1nnc(NC(=O)Cn2cnc3c2c(=O)n(C)c(=O)n3C)s1 | 10* | i | i | i | i
CCN(CC)C(=O)c1sc2nc(-c3cccs3)cc(-c3cccs3)c2c1N | -15 | -9.3* | 7* | i | i
O=C1c2ccccc2C(Nc2ccc(S(=O)(=O)N3CCCCCC3)cc2)N1Cc1ccco1 (configuration not stated) | -15 | i | i | -8.7* | i
COc1ccc(NC(=O)CCC(=O)N2CCC(c3ccccc3)=N2)cc1S(=O)(=O)N1CCCCC1 | · | · | · | i | ·
